Calls of active or inactive are those of the source.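 How the source made its calls: active means compound blocking phage lysis by over 30% at some tested dose and judged capsule specific; inactive means the rest.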

In one test the test system is E. coli EV36 T7 phage lysis, OD600 3 h. Description: T7 phage lysis of capsulated E. coli, dose response, selectivity assay for bacterial capsule biogenesis inhibitors, set 5 (AID 588322).
Settings: not given
In short, it runs like this: (§1)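 Measure: Capsule-loss-dependent T7 phage lysis judged from culture OD600; Test system: Escherichia coli EV36, a K1:K-12 hybrid strain; Incubation: 1.5 h compound pre-incubation, 37 °C, then 3 h phage infection; Measured by: OD600 absorbance at 3 h post-infection; Doses: dilution series from 100 to 0.39 µM final, 1% DMSO.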
A word on the IC50: it is the concentration that inhibits the measured activity by half. As to `O=C(Nc1cc(-c2ccccc2)sc1C(=O)O)c1cc2ccccc2o1`, the IC50 is 7.11 µM (inactive). On the same count and under the same terms, in the case of `O=C(Nc1cc(-c2ccccc2)sc1C(=O)O)c1cccc(F)c1` it was 29.4 µM (inactive).

`O=C(O)c1sc(-c2ccccc2)cc1NC(=O)C1CCCC1`: the IC50 was 57.4 µM (inactive). On the same count and under the same terms, next, `O=C(Nc1cc(-c2ccccc2)sc1C(=O)O)c1ccc2c(c1)OCCO2`: 12.7 µM (inactive).

Take `Cc1ccc(C(=O)Nc2cc(-c3ccccc3)sc2C(=O)O)s1`: the IC50 is 41.7 µM (inactive). On the same count and under the same terms, in the case of `CCOc1ccc(-c2cc(NC(=O)c3cccc(Cl)c3)c(C(=O)O)s2)cc1` it was 4.25 µM (inactive); in that of `CCOc1ccc(-c2cc(NC(=O)c3c(F)cccc3F)c(C(=O)O)s2)cc1`, 0.71 µM (inactive). Same read-out and setting: in the case of `O=C(Nc1cc(-c2ccccc2)sc1C(=O)O)c1cccc(Cl)c1` it was 33.4 µM (inactive). Turning to `O=C(O)c1sc(-c2ccccc2)cc1NC(=O)C1CCCCC1`, the IC50 is 55 µM (inactive).

On to `O=C(Nc1cc(-c2ccccc2)sc1C(=O)O)c1ccc(Cl)s1`, for which the IC50 is 15 µM (inactive).

`O=C(Nc1cc(-c2ccccc2)sc1C(=O)O)c1cc(Cl)c2c(c1)OCCO2`: the IC50 is 16 µM (inactive). Same read-out and setting: in the case of `O=C(Nc1cc(-c2ccccc2)sc1C(=O)O)c1cccs1` it was 7.11 µM (inactive); in that of `CCOc1ccc(-c2cc(NC(=O)c3ccc(OC)c(OC)c3)c(C(=O)O)s2)cc1`, 7.72 µM (inactive); in that of `Cc1c(C(=O)Nc2cc(-c3ccccc3)sc2C(=O)O)oc2ccccc12`, 30.1 µM (inactive). For the compound `O=C(Nc1cc(-c2ccccc2)sc1C(=O)O)c1ccc(Br)o1`, the IC50 is 8.13 µM (inactive).

Test system in a further test: not listed separately
Described as above. As to conditions: E. coli EV36 T7 phage lysis, OD600 3 h; at 100 µM (top of the series). A digest of the protocol: as §1
As for `Cc1onc(-c2ccccc2)c1C(=O)Nc1cc(-c2ccccc2)sc1C(=O)O`, the cell growth (A600 at 3 h p.i., % of EV36+DMSO+T7 control); lower = more lysis is 104% (inactive). In the case of `CCOc1ccc(-c2cc(NC(=O)c3c(F)cccc3F)c(C(=O)OC)s2)cc1`, the cell growth (A600 at 3 h p.i., % of EV36+DMSO+T7 control); lower = more lysis is 114% (inactive). For `COC(=O)c1sc(-c2ccccc2)cc1NC(=O)c1c(F)cccc1F`, the cell growth (A600 at 3 h p.i., % of EV36+DMSO+T7 control); lower = more lysis was 111% (inactive).

For the origin of these results see PubChem BioAssay AID588322 (Southern Research Specialized Biocontainment Screening …, 2011).
